According to ChEMBL document CHEMBL1147862, “Studies on synthesis and pharmacological activities of 3,6-disubstituted-1,2,4-triazolo[3,4-b]-1,3,4-thiadiazoles and their dihydro analogues” (2007):

Columns and labels:
Type in all cases: functional
[1] = system: Pseudomonas aeruginosa; experiment: Antibacterial activity against Pseudomonas aeruginosa at 30 ug/ml by agar plate diffusion technique; conditions: read-out: IZ
[2] = system: Mus musculus; experiment: Analgesic activity in Swiss mouse assessed as increase in reaction time at 20 mg/kg, po after 90 mins by Eddy's hot plate technique
How it was run: (§1)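 Swiss mice of either sex, 25–35 g, placed one at a time on a hot plate held at 55 °C. End point is paw licking or jumping, whichever comes first, with a 15 s cut-off to avoid paw injury. Reaction time is recorded and reported as percent increase in reaction time.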

[3] = system: Mus musculus; experiment: Analgesic activity in Swiss mouse assessed as increase in reaction time at 20 mg/kg, po after 30 mins by Eddy's hot plate technique; how it was run: as §1
[4] = system: Bacillus subtilis; experiment: Antibacterial activity against Bacillus subtilis at 20 ug/ml by agar plate diffusion technique; conditions: read-out: IZ
[5] = system: Rattus norvegicus; experiment: Antiinflammatory activity in Wistar Albino rat assessed as inhibition of carrageenan-induced paw oedema at 20 mg/kg after 3 hrs relative to control
How it was run: (§2)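 Wistar albino rats, 150–200 g, six per group, dosed orally with a 20 mg/kg suspension; control gets 0.1 ml 1% gum acacia. After 30 min, 0.1 ml 1% carrageenan in saline is injected subplantar into the right hind paw. Paw volume is read by plethysmograph at 0–4 h. Inhibition = 100(1 − Vtest/Vcontrol) on mean volume increase.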

[6] = system: Staphylococcus aureus; experiment: Antibacterial activity against Staphylococcus aureus at 10 ug/ml by agar plate diffusion technique; conditions: read-out: IZ
[7] = system: Candida albicans; experiment: Antifungal activity against Candida albicans at 30 ug/ml by paper disc method; conditions: read-out: IZ
[8] = system: Bacillus subtilis; experiment: Antibacterial activity against Bacillus subtilis at 10 ug/ml by agar plate diffusion technique; conditions: read-out: IZ
[9] = system: Aspergillus niger; experiment: Antifungal activity against Aspergillus niger at 20 ug/ml by paper disc method; conditions: read-out: IZ
[10] = system: Bacillus subtilis; experiment: Antibacterial activity against Bacillus subtilis at 30 ug/ml by agar plate diffusion technique; conditions: read-out: IZ
[11] = system: Escherichia coli; experiment: Antibacterial activity against Escherichia coli at 20 ug/ml by agar plate diffusion technique; conditions: read-out: IZ
[12] = system: Pseudomonas aeruginosa; experiment: Antibacterial activity against Pseudomonas aeruginosa at 10 ug/ml by agar plate diffusion technique; conditions: read-out: IZ
[13] = system: Escherichia coli; experiment: Antibacterial activity against Escherichia coli at 10 ug/ml by agar plate diffusion technique; conditions: read-out: IZ
[14] = system: Pseudomonas aeruginosa; experiment: Antibacterial activity against Pseudomonas aeruginosa at 20 ug/ml by agar plate diffusion technique; conditions: read-out: IZ
[15] = system: Staphylococcus aureus; experiment: Antibacterial activity against Staphylococcus aureus at 30 ug/ml by agar plate diffusion technique; conditions: read-out: IZ
[16] = system: Escherichia coli; experiment: Antibacterial activity against Escherichia coli at 30 ug/ml by agar plate diffusion technique; conditions: read-out: IZ
[17] = system: Rattus norvegicus; experiment: Antiinflammatory activity in Wistar Albino rat assessed as inhibition of carrageenan-induced paw oedema at 20 mg/kg after 2 hrs relative to control; how it was run: as §2
[18] = system: Aspergillus niger; experiment: Antifungal activity against Aspergillus niger at 30 ug/ml by paper disc method; conditions: read-out: IZ
[19] = system: Candida albicans; experiment: Antifungal activity against Candida albicans at 10 ug/ml by paper disc method; conditions: read-out: IZ
[20] = system: Aspergillus niger; experiment: Antifungal activity against Aspergillus niger at 10 ug/ml by paper disc method; conditions: read-out: IZ
[21] = system: Mus musculus; experiment: Analgesic activity in Swiss mouse assessed as increase in reaction time at 20 mg/kg, po after 60 mins by Eddy's hot plate technique; how it was run: as §1
[22] = system: Candida albicans; experiment: Antifungal activity against Candida albicans at 20 ug/ml by paper disc method; conditions: read-out: IZ
[23] = system: Staphylococcus aureus; experiment: Antibacterial activity against Staphylococcus aureus at 20 ug/ml by agar plate diffusion technique; conditions: read-out: IZ
[24] = system: Rattus norvegicus; experiment: Antiinflammatory activity in Wistar Albino rat assessed as inhibition of carrageenan-induced paw oedema at 20 mg/kg after 1 hr relative to control; how it was run: as §2
[25] = system: Rattus norvegicus; experiment: Antiinflammatory activity in Wistar Albino rat assessed as inhibition of carrageenan-induced paw oedema at 20 mg/kg after 4 hrs relative to control; how it was run: as §2

| Structure (SMILES) | zone of inhibition at 30 µg/mL [1] | Activity [2] | Activity [3] | zone of inhibition at 20 µg/mL [4] | inhibition in vivo at 20 mg/kg [5] | zone of inhibition at 10 µg/mL [6] | zone of inhibition at 30 µg/mL [7] | zone of inhibition at 10 µg/mL [8] | zone of inhibition at 20 µg/mL [9] | zone of inhibition at 30 µg/mL [10] | zone of inhibition at 20 µg/mL [11] | zone of inhibition at 10 µg/mL [12] | zone of inhibition at 10 µg/mL [13] | zone of inhibition at 20 µg/mL [14] | zone of inhibition at 30 µg/mL [15] | zone of inhibition at 30 µg/mL [16] | inhibition in vivo at 20 mg/kg [17] | zone of inhibition at 30 µg/mL [18] | zone of inhibition at 10 µg/mL [19] | zone of inhibition at 10 µg/mL [20] | further results |
| --- | --- | --- | --- | --- | --- | --- | --- | --- | --- | --- | --- | --- | --- | --- | --- | --- | --- | --- | --- | --- | --- |
| COc1ccc(Cc2nnc3n2NC(c2cccn2C)S3)cc1OC (stereo not given) | 11.4 mm | 19.24% | 5.62% | 6.3 mm | 18.4% | 3.74 mm | 12.1 mm | 3.3 mm | 7.9 mm | 9.12 mm | 6.71 mm | 4.12 mm | 3.95 mm | 7.48 mm | 10.6 mm | 10.2 mm | 15.8% | 12.6 mm | 4.18 mm | 4.35 mm | Activity [21]: 10.24%; zone of inhibition at 20 µg/mL [22]: 7.1 mm; zone of inhibition at 20 µg/mL [23]: 5.92 mm; inhibition in vivo at 20 mg/kg [24]: 13.4%; inhibition in vivo at 20 mg/kg [25]: 19.9% |
| COc1ccc(Cc2nnc3sc(-c4ccnc(Cl)c4)nn23)cc1OC | 19.4 mm | 23.89% | 6.24% | 13.9 mm | 22.5% | 7.05 mm | 19.4 mm | 7.19 mm | 13 mm | 18.9 mm | 12.8 mm | 6.93 mm | 6.72 mm | 12.2 mm | 18.1 mm | 19.7 mm | 13.2% | 18.4 mm | 6.82 mm | 7.23 mm | Activity [21]: 12.55%; zone of inhibition at 20 µg/mL [22]: 12.9 mm; zone of inhibition at 20 µg/mL [23]: 13.6 mm; inhibition in vivo at 20 mg/kg [24]: 11.2%; inhibition in vivo at 20 mg/kg [25]: 24.2% |
| COc1ccc(Cl)c(-c2nnc3sc(Cc4c(C)[nH]c5ccc(OC)cc45)nn23)c1 | 12.4 mm | 35.24% | 19.48% | 7.18 mm | 26.1% | 4.17 mm | 11.7 mm | 4.12 mm | 8.24 mm | 11.9 mm | 7.28 mm | 4.15 mm | 4.26 mm | 7.92 mm | 12.1 mm | 12.3 mm | 20% | 12.3 mm | 4.35 mm | 4.56 mm | Activity [21]: 28.54%; zone of inhibition at 20 µg/mL [22]: 8.72 mm; zone of inhibition at 20 µg/mL [23]: 8.12 mm; inhibition in vivo at 20 mg/kg [24]: 11.3%; inhibition in vivo at 20 mg/kg [25]: 32.7% |
| COc1ccc(Cl)c(-c2nnc3sc(Cc4c[nH]c5ccc(OC)cc45)nn23)c1 | 12.8 mm | 31.48% | 13.69% | 8.79 mm | 21.4% | 4.58 mm | 11.2 mm | 4.76 mm | 10.1 mm | 13.2 mm | 8.39 mm | 4.83 mm | 5.1 mm | 9.18 mm | 13.7 mm | 13.2 mm | 14.4% | 12.2 mm | 5.44 mm | 5.38 mm | Activity [21]: 23.76%; zone of inhibition at 20 µg/mL [22]: 9.2 mm; zone of inhibition at 20 µg/mL [23]: 8.52 mm; inhibition in vivo at 20 mg/kg [24]: 6.1%; inhibition in vivo at 20 mg/kg [25]: 33.9% |
| Cc1occc1-c1nnc2n1NC(c1ccc([N+](=O)[O-])o1)S2 (stereo not given) | 17.1 mm | 26.85% | 5.34% | 11.5 mm | 22.8% | 6.11 mm | 15.8 mm | 6.25 mm | 10.4 mm | 17.2 mm | 11 mm | 6.12 mm | 5.78 mm | 11.8 mm | 17.5 mm | 16.9 mm | 18.1% | 15.3 mm | 5.89 mm | 5.48 mm | Activity [21]: 15.68%; zone of inhibition at 20 µg/mL [22]: 11.1 mm; zone of inhibition at 20 µg/mL [23]: 11.5 mm; inhibition in vivo at 20 mg/kg [24]: 15.6%; inhibition in vivo at 20 mg/kg [25]: 24.9% |
| COc1ccc(Cc2nnc3sc(-c4ccnc5ccccc45)nn23)cc1OC | 18.2 mm | 21.96% | 7.55% | 13.3 mm | 19.1% | 6.96 mm | 17.8 mm | 7.4 mm | 13 mm | 18.7 mm | 14.4 mm | 7.7 mm | 7.85 mm | 14.1 mm | 18.3 mm | 18.6 mm | 17.1% | 18 mm | 6.14 mm | 6.32 mm | Activity [21]: 16.8%; zone of inhibition at 20 µg/mL [22]: 13.7 mm; zone of inhibition at 20 µg/mL [23]: 12.6 mm; inhibition in vivo at 20 mg/kg [24]: 14.6%; inhibition in vivo at 20 mg/kg [25]: 24.8% |
| COc1ccc(Cl)c(-c2nnc3n2NC(c2cccn2C)S3)c1 (stereo not given) | 11.9 mm | 19.67% | 4.38% | 6.82 mm | 18.5% | 3.82 mm | 12.6 mm | 3.6 mm | 7.65 mm | 9.33 mm | 6.9 mm | 3.9 mm | 3.82 mm | 7.1 mm | 11 mm | 10.1 mm | 16.8% | 12.9 mm | 4.3 mm | 4.71 mm | Activity [21]: 6.2%; zone of inhibition at 20 µg/mL [22]: 7.4 mm; zone of inhibition at 20 µg/mL [23]: 6.1 mm; inhibition in vivo at 20 mg/kg [24]: 14.1%; inhibition in vivo at 20 mg/kg [25]: 20.7% |
| COc1ccc(Cl)c(-c2nnc3sc(Cc4c[nH]c5ccccc45)nn23)c1 | 12.2 mm | 34.24% | 19.48% | 7.6 mm | 21.4% | 4.8 mm | 12.5 mm | 4.33 mm | 10.1 mm | 12.3 mm | 8.12 mm | 4.12 mm | 4.78 mm | 8.16 mm | 12.6 mm | 12.4 mm | 16.5% | 12.9 mm | 5.86 mm | 5.1 mm | Activity [21]: 28.32%; zone of inhibition at 20 µg/mL [22]: 9.48 mm; zone of inhibition at 20 µg/mL [23]: 7.59 mm; inhibition in vivo at 20 mg/kg [24]: 8.8%; inhibition in vivo at 20 mg/kg [25]: 34.7% |
